Experimental data from ChEMBL document CHEMBL1129038, “Studies on selectin blocker. 1. Structure-activity relationships of sialyl Lewis X analogs” (J Med Chem, 1996).

Key:
E-selectin = target: T1, E-selectin (Homo sapiens, UniProt P16581); test: Inhibitory activity against human chimeric E-selectin-Ig
T1 sequence (P16581 whole entry): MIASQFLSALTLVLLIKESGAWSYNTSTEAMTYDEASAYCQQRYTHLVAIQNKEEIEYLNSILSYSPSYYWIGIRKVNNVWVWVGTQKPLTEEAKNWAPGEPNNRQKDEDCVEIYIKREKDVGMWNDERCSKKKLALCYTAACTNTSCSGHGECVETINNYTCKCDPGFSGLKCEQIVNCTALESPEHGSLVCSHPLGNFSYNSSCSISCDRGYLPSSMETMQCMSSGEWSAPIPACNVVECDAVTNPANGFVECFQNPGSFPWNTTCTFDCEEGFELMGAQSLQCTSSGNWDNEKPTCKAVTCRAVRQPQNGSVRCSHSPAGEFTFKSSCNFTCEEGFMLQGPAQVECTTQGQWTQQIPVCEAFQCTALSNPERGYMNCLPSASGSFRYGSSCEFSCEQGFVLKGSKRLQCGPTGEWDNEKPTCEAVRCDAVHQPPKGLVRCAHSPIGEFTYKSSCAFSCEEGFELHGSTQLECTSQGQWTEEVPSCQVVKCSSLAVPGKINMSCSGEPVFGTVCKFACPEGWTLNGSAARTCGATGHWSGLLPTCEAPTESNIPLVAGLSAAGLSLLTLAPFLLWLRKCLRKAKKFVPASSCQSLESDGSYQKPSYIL
Method in brief: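 Competitive ELISA. sLeX-pentaceramide was adsorbed at 100 pmol per well and blocked with 5% BSA-PBS. E-selectin-Ig fusion (lectin, EGF and two complement regulatory repeats on human IgG1 hinge/CH2/CH3; cDNA from HUVEC mRNA) was precomplexed 30 min with biotin-anti-human IgG(Fc)/streptavidin-alkaline phosphatase. Compound at 100, 25, 6.25 or 1.56 µM final was preincubated with the complex 30 min, then 37 °C for 45 min. pNPP read at 405 nm; duplicates.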

P-selectin = target: T2, P-selectin (Homo sapiens, UniProt P16109); test: Inhibitory activity against human chimeric Selectin P-Ig
T2 sequence (P16109 whole entry): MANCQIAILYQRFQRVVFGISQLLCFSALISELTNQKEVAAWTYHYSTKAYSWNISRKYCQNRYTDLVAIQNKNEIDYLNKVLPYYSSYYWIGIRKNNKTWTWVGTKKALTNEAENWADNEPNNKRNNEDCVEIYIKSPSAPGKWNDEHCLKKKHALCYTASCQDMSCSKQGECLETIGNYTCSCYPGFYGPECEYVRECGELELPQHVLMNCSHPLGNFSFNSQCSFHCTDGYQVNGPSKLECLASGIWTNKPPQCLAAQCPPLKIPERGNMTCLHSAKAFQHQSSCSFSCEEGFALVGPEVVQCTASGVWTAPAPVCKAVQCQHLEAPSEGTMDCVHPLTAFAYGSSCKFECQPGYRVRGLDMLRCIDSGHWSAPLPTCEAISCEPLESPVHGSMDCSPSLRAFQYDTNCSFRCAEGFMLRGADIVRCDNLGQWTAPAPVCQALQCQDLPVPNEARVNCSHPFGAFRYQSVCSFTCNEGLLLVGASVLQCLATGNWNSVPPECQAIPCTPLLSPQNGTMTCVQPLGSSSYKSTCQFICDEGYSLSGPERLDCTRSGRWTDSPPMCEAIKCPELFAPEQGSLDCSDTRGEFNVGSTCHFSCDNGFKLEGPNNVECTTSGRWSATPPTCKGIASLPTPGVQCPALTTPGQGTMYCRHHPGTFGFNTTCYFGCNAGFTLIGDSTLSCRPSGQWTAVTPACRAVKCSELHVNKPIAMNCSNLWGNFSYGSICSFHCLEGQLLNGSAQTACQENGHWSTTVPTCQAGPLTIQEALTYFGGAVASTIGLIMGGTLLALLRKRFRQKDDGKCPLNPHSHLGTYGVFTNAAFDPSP
Method in brief: (§1)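 Competition against binding of the sLeX pentasaccharide ceramide ligand to purified selectin-Ig. The fusions carry the lectin, EGF and two complement regulatory repeats on the human IgG1 hinge/Fc and were expressed in COS7 (transient) or CHO (stable) cells. The P-selectin cDNA came from HUVEC mRNA and the L-selectin cDNA from Jurkat mRNA, both by RT-PCR.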

L-selectin = target: T3, L-selectin (Homo sapiens, UniProt P14151); test: Inhibitory activity against human chimeric L-selectin-Ig; method in brief: as §1
T3 sequence (P14151 whole entry): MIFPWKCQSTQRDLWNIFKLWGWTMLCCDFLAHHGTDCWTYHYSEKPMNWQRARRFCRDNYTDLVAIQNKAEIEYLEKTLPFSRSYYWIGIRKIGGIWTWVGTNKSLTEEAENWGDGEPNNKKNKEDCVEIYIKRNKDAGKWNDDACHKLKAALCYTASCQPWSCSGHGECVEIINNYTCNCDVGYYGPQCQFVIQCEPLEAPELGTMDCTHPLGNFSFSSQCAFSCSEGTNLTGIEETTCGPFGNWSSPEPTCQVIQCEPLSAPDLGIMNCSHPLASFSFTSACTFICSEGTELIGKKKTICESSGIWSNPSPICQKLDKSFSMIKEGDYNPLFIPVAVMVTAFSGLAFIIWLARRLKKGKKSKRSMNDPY

SMILES	IC50 (E-selectin)	IC50 (P-selectin)	IC50 (L-selectin)
CC(=O)N[C@H]1[C@H]([C@H](O)[C@H](O)CO)O[C@@](O[C@@H]2[C@H](O)[C@@H](O)[C@H](O[C@H]3[C@H](O[C@@H]4O[C@@H](C)[C@@H](O)[C@@H](O)[C@@H]4O)[C@@H](O)CO[C@@H]3CO)O[C@@H]2O)(C(=O)O)C[C@@H]1O	240 µM	> 1000 µM	220 µM
C[C@@H]1O[C@@H](O[C@@H]2CCO[C@H](CO)[C@H]2O[C@@H]2O[C@H](CO)[C@H](O)[C@H](OP(=O)(O)O)[C@H]2O)[C@@H](O)[C@H](O)[C@@H]1O	> 1000 µM	> 1000 µM	420 µM
C[C@@H]1O[C@@H](O[C@@H]2CCO[C@H](CO)[C@H]2O[C@@H]2O[C@H](CO)[C@H](O)[C@H](OS(=O)(=O)O)[C@H]2O)[C@@H](O)[C@H](O)[C@@H]1O	> 1000 µM	560 µM	> 1000 µM
CC(=O)N[C@H]1CO[C@H](CO)[C@@H](O[C@@H]2O[C@H](CO)[C@H](O)[C@H](OS(=O)(=O)O)[C@H]2O)[C@@H]1O[C@@H]1O[C@@H](C)[C@@H](O)[C@@H](O)[C@@H]1O	> 1000 µM	> 1000 µM	> 1000 µM
C[C@@H]1O[C@@H](O[C@H]2[C@H](O[C@@H]3O[C@H](CO)[C@H](O)[C@H](OS(=O)(=O)O)[C@H]3O)[C@@H](CO)OC[C@@H]2O)[C@@H](O)[C@H](O)[C@@H]1O	> 1000 µM	670 µM	> 1000 µM
CC(=O)N[C@H]1[C@H]([C@H](O)[C@H](O)CO)O[C@@](O[C@H]2[C@@H](O)[C@@H](CO)O[C@@H](O[C@@H]([C@H](O[C@@H]3O[C@@H](C)[C@@H](O)[C@@H](O)[C@@H]3O)[C@H](C=O)NC(C)=O)[C@H](O)CO)[C@@H]2O)(C(=O)O)C[C@@H]1O [SIALYL LEWIS X]	600 µM	> 1000 µM	> 1000 µM
